Experimental data reported in ChEMBL document CHEMBL2203173 (J Med Chem, 2012).
Active and inactive are the calls of the source. The rule behind the calls is not given here.

Legend:
MRC5 = test: Antiproliferative activity at human MRC5 cells after 72 hrs by MTT assay; type: functional, cell-based; settings: MRC5, 72 h
A549 [1] = test: Antiproliferative activity at human A549 cells after 72 hrs by MTT assay; type: functional, cell-based; settings: Homo sapiens, A549, 72 h
DMS-53 [2] = test: Antiproliferative activity at human DMS53 cells after 72 hrs by MTT assay; type: functional, cell-based
SK-N-MC [3] = test: Induction of 59Fe mobilization in human SK-N-MC cells at 25 uM after 3 hrs by gamma-scintillation counter; type: functional
Method in brief: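 SK-N-MC cells prelabeled with 59Fe-transferrin (0.75 μM) for 3 h/37 °C, then washed four times on ice with ice-cold PBS. Cells reincubated with or without chelators (25 μM) for 3 h/37 °C. Released 59Fe given as % of cellular 59Fe. Mean ± SD of three experiments.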

SK-N-MC [4] = test: Antiproliferative activity at human SK-N-MC cells after 72 hrs by MTT assay; type: functional, cell-based
SK-N-MC [5] = test: Inhibition to 59Fe uptake from 59Fe-transferrin in human SK-N-MC cells at 25 uM after 3 hrs; type: functional; design: scale not given: the % may be the effect or the level left
Method in brief: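 SK-N-MC cells labeled with 59Fe-transferrin (0.75 μM) for 3 h/37 °C with or without chelators (25 μM). Cells washed four times on ice with ice-cold PBS. Internalized 59Fe separated with Pronase (1 mg/mL) and expressed as % of control. Mean ± SD of three experiments.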

A549 [6] = test: Ratio of compound IC50 to Dp44mT IC50 for human A549 cells; type: functional
SK-N-MC [7] = test: Ratio of Dp4mT IC50 to compound IC50 for human SK-N-MC cells; type: functional
DMS-53 [8] = test: Antitumor activity against human DMS53 cells xenografted in BALB/c nu/nu mouse assessed as reduction in tumor weight at 8 mg/kg, iv administered for 5 days per week measured after 21 days (reference value: 0.830.11 g); type: functional, organism-based; design: dose 8 mg/kg
Method in brief: (§1)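 Nude mice bearing DMS-53 xenografts began dosing once tumors reached 100 mm3. Agents given iv by tail vein 5 days/week in vehicle of 30% propylene glycol/saline, with vehicle controls. Net tumor volume followed for 21 days. Mice sacrificed on day 21 and tumors excised and wet-weighed.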

DMS-53 [9] = test: Antitumor activity against human DMS53 cells xenografted in BALB/c nu/nu mouse assessed as reduction in tumor weight at 4 mg/kg, iv administered for 5 days a week measured after 21 days (reference value: 0.830.11 g); type: functional, organism-based; design: dose 4 mg/kg; method in brief: as §1
DMS-53 [10] = test: Antitumor activity against human DMS53 cells xenografted in BALB/c nu/nu mouse assessed as reduction of tumor volume at 4 mg/kg, iv administered for 5 days a week measured after 21 days (RVb = 922 94 mm'3); type: functional, organism-based; design: dose 4 mg/kg; method in brief: as §1
DMS-53 [11] = test: Antitumor activity against human DMS53 cell xenografted BALB/c nu/nu mouse assessed as reduction in tumor volume at 10 mg/kg, po administered for 3 times a week measured after 20 days (reference value: 997 155 mm'3); type: functional, organism-based; design: dose 10 mg/kg
Method in brief: (§2)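 DMS-53 xenograft nude mice gavaged 3 times/week with agent in 30% propylene glycol/saline or with vehicle alone. Net tumor volume followed for 20 days; the study ended when control tumors neared the 1000 mm3 ethical limit. Tumors excised and wet-weighed on day 20. n = 6–11 mice/condition, mean ± SD.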

DMS-53 [12] = test: Antitumor activity against human DMS53 cells xenografted in BALB/c nu/nu mouse assessed as reduction of tumor volume at 8 mg/kg, iv administered for 5 days a week measured after 21 days (RVb = 922 94 mm'3); type: functional, organism-based; design: dose 8 mg/kg; method in brief: as §1
DMS-53 [13] = test: Antitumor activity against human DMS53 cell xenografted BALB/c nu/nu mouse assessed as reduction in tumor volume at 20 mg/kg, po administered for 3 times a week measured after 20 days (reference value: 997 155 mm'3); type: functional, organism-based; design: dose 20 mg/kg; method in brief: as §2
Mus musculus [14] = test: Toxicity in BALB/c nu/nu mouse xenografted with human DMS53 cells assessed as change in hematopoetic cells in splenic red pulp at 0.75 mg/kg, iv administered for 5 days a week measured after 21 days by hematoxylin and eosin staining method; type: organism-based, DMS-53; design: dose 0.75 mg/kg, route intravenous; settings: in vivo, 504 h
Method in brief: (§3)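 DMS-53 xenograft nude mice, dosed from 100 mm3 tumor volume. Reference chelator given iv via tail vein as the base form, 5 days/week for 21 days, vehicle 30% propylene glycol/saline. Organs taken at sacrifice on day 21, stained with H&E, Perls' and Gomori Trichrome, and examined by an independent veterinary pathologist.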

Mus musculus [15] = test: Toxicity in BALB/c nu/nu mouse xenografted with human DMS53 cells assessed as change in platelet count at 0.75 mg/kg, iv administered for 5 days a week measured after 21 days; type: organism-based, DMS-53; design: dose 0.75 mg/kg, route intravenous; settings: in vivo, 504 h
Method in brief: (§4)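 Nude mice carrying DMS-53 xenografts (treatment from 100 mm3) received iv tail-vein doses in 30% propylene glycol/saline, 5 days/week for 21 days. Hematological indices (RBC, hemoglobin, hematocrit, reticulocytes, WBC, platelets) were then compared with vehicle controls.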

Mus musculus [16] = test: Toxicity in BALB/c nu/nu mouse xenografted with human DMS53 cells assessed as change in reticulocyte count at 0.75 mg/kg, iv administered for 5 days a week measured after 21 days; type: organism-based, DMS-53; design: dose 0.75 mg/kg, route intravenous; settings: in vivo, 504 h; method in brief: as §4
Mus musculus [17] = test: Toxicity in BALB/c nu/nu mouse xenografted with human DMS53 cells assessed as change in hemoglobin level at 0.75 mg/kg, iv administered for 5 days a week measured after 21 days; type: organism-based, DMS-53; design: dose 0.75 mg/kg, route intravenous; settings: in vivo, 504 h
Method in brief: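 DMS-53 xenografts in nude mice; dosing started at 100 mm3 tumor volume. Agents given iv via tail vein, 5 days/week for 21 days, vehicle 30% propylene glycol/saline, vehicle-treated controls. Mice sacrificed day 21. Body and organ weights and hematological indices recorded. Spleen, kidney, liver, heart, lungs and brain were stained with H&E, Perls' and Gomori Trichrome and read by an independent veterinary pathologist.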

Mus musculus [18] = test: Toxicity in BALB/c nu/nu mouse xenografted with human DMS53 cells assessed as change in RBC count at 0.75 mg/kg, iv administered for 5 days a week measured after 21 days; type: organism-based, DMS-53; design: dose 0.75 mg/kg, route intravenous; settings: in vivo, 504 h
Mus musculus [19] = test: Toxicity in BALB/c nu/nu mouse xenografted with human DMS53 cells assessed as change in organ weight at 0.75 mg/kg, iv administered for 5 days a week measured after 21 days; type: organism-based, DMS-53; design: dose 0.75 mg/kg, route intravenous; settings: in vivo, 504 h
Method in brief: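 DMS-53 xenograft-bearing nude mice, treatment started at 100 mm3 tumour volume: iv tail-vein dosing in 30% propylene glycol/saline, 5 days/week for 21 days. Organs were weighed at sacrifice and compared with vehicle-control mice.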

Mus musculus [20] = test: Toxicity in human DMS53 cells xenografted BALB/c nu/nu mouse assessed as body weight change at 0.75 mg/kg, iv administered for 5 days a week measured after 21 days; type: organism-based, DMS-53; design: dose 0.75 mg/kg, route intravenous; settings: in vivo, 504 h
Method in brief: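 Body weights of DMS-53 xenograft-bearing nude mice were followed over 21 days of iv tail-vein dosing, 5 days/week, in 30% propylene glycol/saline, beginning at 100 mm3 tumour volume. Values are the average body weight per group.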

DMS-53 [21] = test: Antitumor activity against human DMS53 cells xenografted BALB/c nu/nu mouse assessed as reduction of tumor volume at 0.75 mg/kg, iv administered for 5 days a week measured after 21 days (RVb = 922 94 mm'3); type: functional, organism-based; design: dose 0.75 mg/kg; method in brief: as §1
Mus musculus [22] = test: Toxicity in BALB/c nu/nu mouse xenografted with human DMS53 cells assessed as cardiac fibrosis at 0.75 mg/kg, iv administered for 5 days a week measured after 21 days by […]; type: organism-based, Heart, DMS-53; design: dose 0.75 mg/kg, route intravenous; settings: in vivo, 504 h
Method in brief: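 DMS-53 xenograft nude mice given agents iv by tail vein 5 days/week in 30% propylene glycol/saline for 21 days. At sacrifice, heart sections were stained with Gomori Trichrome to detect fibrosis. Spleen, kidney, liver, heart, lungs and brain were also stained with H&E and Perls' and examined by an independent veterinary pathologist.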

Mus musculus [23] = test: Toxicity in BALB/c nu/nu mouse xenografted with human DMS53 cells assessed as change in lungs histology at 0.75 mg/kg, iv administered for 5 days a week measured after 21 days by hematoxylin and eosin staining method; type: organism-based, DMS-53; design: dose 0.75 mg/kg, route intravenous; settings: in vivo, 504 h; method in brief: as §3
Mus musculus [24] = test: Toxicity in BALB/c nu/nu mouse xenografted with human DMS53 cells assessed as change in brain histology at 0.75 mg/kg, iv administered for 5 days a week measured after 21 days by hematoxylin and eosin staining method; type: organism-based, DMS-53; design: dose 0.75 mg/kg, route intravenous; settings: in vivo, 504 h; method in brief: as §3
Mus musculus [25] = test: Toxicity in BALB/c nu/nu mouse xenografted with human DMS53 cells assessed as hepatocellular fibrosis at 0.75 mg/kg, iv administered for 5 days a week measured after 21 days by hematoxylin and eosin staining method; type: organism-based, DMS-53; design: dose 0.75 mg/kg, route intravenous; settings: in vivo, 504 h
Method in brief: (§5)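 Nude mice with DMS-53 xenografts dosed by tail-vein iv injection in 30% propylene glycol/saline, starting at 100 mm3 tumour volume, 5 days/week for 21 days. Spleen, kidney, liver, heart, lungs and brain were stained with H&E, Perls' (Fe loading) and Gomori Trichrome (fibrosis) by standard methods, and an independent veterinary pathologist examined them.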

Mus musculus [26] = test: Toxicity in BALB/c nu/nu mouse xenografted with human DMS53 cells assessed as hepatocellular necrosis at 3 mg/kg, iv administered for 5 days a week measured after 21 days by hematoxylin and eosin staining method; type: organism-based, DMS-53; design: dose 3 mg/kg, route intravenous; settings: in vivo, 504 h; method in brief: as §5
Mus musculus [27] = test: Toxicity in BALB/c nu/nu mouse xenografted with human DMS53 cells assessed as hepatocellular necrosis at 0.75 mg/kg, iv administered for 5 days a week measured after 21 days by hematoxylin and eosin staining method; type: organism-based, DMS-53; design: dose 0.75 mg/kg, route intravenous; settings: in vivo, 504 h; method in brief: as §5
Mus musculus [28] = test: Toxicity in BALB/c nu/nu mouse xenografted with human DMS53 cells assessed as vacuolation at 0.75 mg/kg, iv administered for 5 days a week measured after 21 days by hematoxylin and eosin staining method; type: organism-based, DMS-53; design: dose 0.75 mg/kg, route intravenous; settings: in vivo, 504 h; method in brief: as §5

SMILES: O=C(N/N=C/c1c(O)ccc2ccccc12)c1ccncc1
- IC50 (MRC5): > 10000 nM
- IC50 (A549 [1]): 2200 nM
- IC50 (DMS-53 [2]; Homo sapiens, DMS-53, 72 h): 1100 nM
- Activity (SK-N-MC [3]): 44.9%
- IC50 (SK-N-MC [4]): 1100 nM
- Activity (SK-N-MC [5]): 5.3%

SMILES: CN(C(=S)NN=C(c1ccccn1)c1ccccn1)C1CCCCC1 [listing 1 of 2 here]
- Ratio IC50 (A549 [6]): 5
- IC50 (DMS-53 [2]; dms-53): 8 nM
- Ratio IC50 (SK-N-MC [7]): 23
- IC50 (SK-N-MC [4]): 13 nM

SMILES: CN(C(=S)NN=C(c1ccccn1)c1ccccn1)c1ccccc1
- IC50 (SK-N-MC [4]): 6 nM

SMILES: CN(C(=S)NN=C(c1ccccn1)c1ccccn1)C1CCCCC1 [listing 2 of 2 here]
- Activity (DMS-53 [8]): Active
- Activity (DMS-53 [9]): Active
- Activity (DMS-53 [10]): Active
- Activity (DMS-53 [11]): Active
- Activity (DMS-53 [12]): Active
- Activity (DMS-53 [13]): Active

SMILES: CCN(C)C(=S)N/N=C(\c1ccccc1)c1ccccn1
- IC50 (SK-N-MC [4]): 6 nM

SMILES: CNC(=S)N/N=C(\c1ccccc1)c1ccccn1
- IC50 (SK-N-MC [4]): 18 nM

SMILES: CCN(C(=S)NN=C(c1ccccn1)c1ccccn1)c1ccccc1
- IC50 (SK-N-MC [4]): 10 nM

SMILES: CN(C)C(=S)NN=C(c1ccccn1)c1ccccn1
- Activity (Mus musculus [14]): Non-toxic
- Activity (Mus musculus [15]): Non-toxic
- Activity (Mus musculus [16]): Non-toxic
- Activity (Mus musculus [17]): Non-toxic
- Activity (Mus musculus [18]): Non-toxic
- Activity (Mus musculus [19]): Non-toxic
- Activity (Mus musculus [20]): Non-toxic
- Activity (DMS-53 [21]): Active
- IC50 (MRC5): > 10000 nM
- IC50 (A549 [1]): 20 nM
- IC50 (DMS-53 [2]; Homo sapiens, DMS-53, 72 h): 10 nM
- Activity (SK-N-MC [3]): 45%
- Activity (SK-N-MC [5]): 3.5%
- Activity (Mus musculus [22]): Toxic
- Activity (Mus musculus [23]): Non-toxic
- Activity (Mus musculus [24]): Non-toxic
- Activity (Mus musculus [25]): Non-toxic
- Activity (Mus musculus [26]): Non-toxic
- Activity (Mus musculus [27]): Non-toxic
- Activity (Mus musculus [28]): Toxic
